Data as given in PubChem BioAssay.
Records with an inconclusive call do not appear.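 How the source made its calls, unless noted: active means cell viability at or below a set limit in both duplicate runs, the limit being the all-compound median minus 4 SD (cut at about 23% in these data, passing the limit was not always enough); inconclusive means no clear call, values can overlap the other calls; inactive means the rest.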

Columns and labels:
[1] = OD615 S. cerevisiae growth inhibition, permissive medium, pilot counter-assay, permissive growth control for S. cerevisiae lifespan shortening project (AID 705;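 active means growth inhibition above 25% in both replicates, a cutoff set 3 SD above the mean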); conditions: OD615, 24 h, at 10 µM, active compounds read high
Procedure, shortened: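 Material: engineered DeaD yeast; compound dosing: one dose 10 µM, DMSO 0.25% final; measure: yeast growth inhibition indicated by reduced 24 h OD615; detection: OD615 turbidity read; incubation: cells pre-grown 4 h, then 24 h compound exposure, 30 °C humidified; medium: permissive synthetic complete medium with raffinose and galactose carbon sources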

[2] = Restrictive medium S. cerevisiae growth inhibition, OD615, pilot screen of yeast lifespan reduction project, restrictive growth control (AID 706;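 active means growth inhibition above a set limit, 3 SD over mean compound inhibition, in both replicates, cut at about 43% in these data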;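 further: modified DeaD lifespan yeast strain shifted to restrictive glucose medium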); conditions: OD615, 48 h, at 10 µM, active compounds read high
Procedure, shortened: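 material = engineered S. cerevisiae DeaD strain | medium = glucose-based CSMM-D restrictive medium | times = 4 h pre-incubation, 48 h exposure at 30 °C | technique = OD615 absorbance reading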

[3] = viability gain of MRP-1-high H69AR cells under doxorubicin, pilot screen, MRP-1 activator project, CellTiter-Glo, duplicate (AID 807;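 active means viability increase at or above a cutoff of the median across tested compounds plus 3 SD, cut at about 8.5% in these data, passing the limit was not always enough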;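 further: compound pretreatment 18-22 h then 72 h combined with doxorubicin; 0% = doxorubicin alone and 100% = vehicle without doxorubicin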); conditions: H69AR viability with doxorubicin, CellTiter-Glo luminescence; at 10 µM; active compounds read high
[4] = growth suppression of beta-catenin knockout HCT116, pilot screen, human colon tumor cells (AID 823); conditions: CellTiter-Glo, 60 h, at 10 µM, active compounds read low;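 further: 0% = wells killed by 20 µM Hyamine and 100% = untreated DMSO cell wells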
[5] = growth suppression of PTEN-deleted HCT116, pilot screen, cell-based, HCT116 clonal line, CellTiter-Glo (AID 824;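 active means viability at or below 27.92% in each of two runs, the all-compound median minus 4 SD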;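 further: 0% = 20 µM Hyamine control and 100% = vehicle cell control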); conditions: 60 h, at 10 µM, active compounds read low
[6] = inhibitors of the yeast RAM network, pilot screen, dse1pr::URA3 reporter, 5-FOA selection (AID 869;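 active means inhibition over a set limit, the all-compound mean plus 3 SD, in both replicate runs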;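 further: 0% = DMSO wells with no growth and 100% = 10 µM 1-NA-PP1 with full growth; RAM network block rescues cells from 5-FOA so hits raise OD615 growth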); conditions: S. cerevisiae dse1pr::URA3 5-FOA growth, OD615, 2 d; at 10 µM; active compounds read high; strain carries analog-sensitive mutant Cbk1 kinase
[7] = RAM signaling pathway blockade in yeast – S. cerevisiae, Pdr1DBD-CYC8 efflux-inhibited sensitized strain, primary screen (AID 1298;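 active means RAM network inhibition above 8.4% in each of two replicates, 3 SD over the compound average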;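 further: 0% = DMSO untreated cells without growth and 100% = 10 µM 1-NA-PP1 full growth; higher means more yeast growth rescued from 5-FOA killing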); conditions: S. cerevisiae cbk1-as DSE1-URA3 strain, 5-FOA growth OD615, 2 d; at 50 µM; active compounds read high

COc1ccc(S(=O)(=O)NCCN2CCOCC2)c2ccccc12
inactive: growth inhibition [1] -1.53% | growth inhibition [2] -2.08% | viability increase [3] -1.32% | viability [4] 101% | viability [5] 95.1% | inhibition [6] -0.495% | RAM network inhibition [7] 1.53%

CCOc1ccc(NC(=O)CSc2nc3c(c(=O)n2C)SC(C)C3)cc1 (configuration not stated)
inactive: growth inhibition [1] -13.6% | growth inhibition [2] -13.2% | viability increase [3] -0.83% | viability [4] 93.5% | viability [5] 91.6% | inhibition [6] 4.75% | RAM network inhibition [7] 5.69%

Cc1ccc(-c2nn(C)c(=O)c3ccccc23)cc1CNC(=O)c1ccco1
inactive: growth inhibition [1] -19.5% | growth inhibition [2] -16.5% | viability increase [3] -6.36% | viability [4] 78.3% | viability [5] 72.9% | inhibition [6] 1.3% | RAM network inhibition [7] 6.65%

CCOC(=O)N1CCN(CC(=O)Nc2cc(OCC)ccc2OCC)CC1
inactive: growth inhibition [1] -8.3% | growth inhibition [2] -19.7% | viability increase [3] -6.22% | viability [4] 91.2% | viability [5] 93.8% | inhibition [6] 2.08% | RAM network inhibition [7] 7.52%

COc1ccc(NC(=O)c2cc3ccccn3n2)cc1
inactive: growth inhibition [1] -2.21% | growth inhibition [2] 0.42% | viability increase [3] -0.18% | viability [4] 81% | viability [5] 73.1% | inhibition [6] -0.545% | RAM network inhibition [7] 0.83%

CC(=O)NC(C)c1nc2ccccc2n1Cc1ccccc1F (configuration not stated)
inactive: growth inhibition [1] -5.38% | growth inhibition [2] -3.36% | viability increase [3] 0.25% | viability [4] 102% | viability [5] 93.8% | inhibition [6] 3.67% | RAM network inhibition [7] 5.71%

COC(=O)c1coc(-c2ccc(C)cc2)c1C(=O)OC
inactive: growth inhibition [1] -4.24% | growth inhibition [2] 2% | viability increase [3] 0.08% | viability [4] 88.6% | viability [5] 95.9% | inhibition [6] 0.11% | RAM network inhibition [7] 3.96%

COc1cccc(C2CC(c3cccc(C)c3)n3ncnc3N2)c1 (configuration not stated)
inactive: growth inhibition [1] -9.14% | growth inhibition [2] -3.84% | viability increase [3] -2.07% | viability [4] 90% | viability [5] 90.4% | inhibition [6] 0.92% | RAM network inhibition [7] 0.74%

COc1cccc(-c2nc(CS(=O)CC(=O)NCc3ccc4c(c3)OCO4)c(C)o2)c1 (configuration not stated)
inactive: growth inhibition [1] -3.78% | growth inhibition [2] 14.7% | viability increase [3] 0.74% | viability [4] 97.2% | viability [5] 101% | inhibition [6] 3% | RAM network inhibition [7] 4.76%

CCCCOc1ccccc1C1C(C(=O)OC)=C(C)N(C)C(C)=C1C(=O)OC
inactive: growth inhibition [1] -4.46% | growth inhibition [2] -5.04% | viability increase [3] -3.49% | viability [4] 83.1% | viability [5] 79.8% | inhibition [6] 0.225% | RAM network inhibition [7] 8.12%

O=C(Nc1nc2cc3c(cc2s1)OCO3)C1=COCCO1
inactive: growth inhibition [1] -9.14% | growth inhibition [2] -31.3% | viability increase [3] -6.84% | viability [4] 45.8% | viability [5] 41.3% | inhibition [6] 1.75% | RAM network inhibition [7] 5.3%

CCOC(=O)CN1CC23C=CC(O2)C(C(=O)O)C3C1=O (configuration not stated)
inactive: growth inhibition [1] 2.83% | growth inhibition [2] -3.85% | viability increase [3] 0.14% | viability [4] 103% | viability [5] 107% | inhibition [6] 0.73% | RAM network inhibition [7] 4%

COc1ccc(N2C(=O)C3CCCN3C2c2ccc(C)cc2)cc1 (configuration not stated)
inactive: growth inhibition [1] -2.01% | growth inhibition [2] 2.53% | viability increase [3] -1.95% | viability [4] 97.6% | viability [5] 99.2% | inhibition [6] 1.94% | RAM network inhibition [7] -1.51%

Cc1ccc2c(c1)N(CCCC(=O)NCc1cccnc1)C(=O)CO2
inactive: growth inhibition [1] -13.3% | growth inhibition [2] -16.3% | viability increase [3] 0.96% | viability [4] 95.6% | viability [5] 99.1% | inhibition [6] -0.1% | RAM network inhibition [7] 0.98%

CCOc1ccc2[nH]cc(S(=O)(=O)c3ccc(F)cc3)c(=O)c2c1
inactive: growth inhibition [1] -4.64% | growth inhibition [2] -19.8% | viability increase [3] -0.98% | viability [4] 78.7% | viability [5] 87.2% | inhibition [6] 0.455% | RAM network inhibition [7] 2.36%

O=C(NCc1ccccn1)c1ccc2ccccc2n1
inactive: growth inhibition [1] 4.58% | growth inhibition [2] -7.25% | viability increase [3] -1.47% | viability [4] 111% | viability [5] 102% | inhibition [6] 1.32% | RAM network inhibition [7] 5.32%

CCCNC(=O)c1noc2c1CCc1ccccc1-2
inactive: growth inhibition [1] -1.21% | growth inhibition [2] 5.41% | viability increase [3] -1.54% | viability [4] 98.3% | viability [5] 104% | inhibition [6] 0.305% | RAM network inhibition [7] -1.13%

COc1ccc(C2C(C(=O)N3CC(C)CC(C)C3)c3ccccc3C(=O)N2C)cc1 (configuration not stated)
inactive: growth inhibition [1] -10.8% | growth inhibition [2] -4.94% | viability increase [3] -1.09% | viability [4] 96.7% | viability [5] 93% | inhibition [6] 0.305% | RAM network inhibition [7] 0.47%

CN1CCN(c2nc3c(c(=O)n(C)c(=O)n3C)n2CCSc2nc3ccccc3s2)CC1
inactive: growth inhibition [1] -5.4% | growth inhibition [2] -16.2% | viability increase [3] -3.94% | viability [4] 100% | viability [5] 96.1% | inhibition [6] 1.37% | RAM network inhibition [7] 3.29%

Cc1cccn2c(=O)c(C=NCc3ccco3)c(Nc3ccc(Cl)cc3)nc12
inactive: growth inhibition [1] -14.3% | growth inhibition [2] -2.91% | viability increase [3] -6.81% | viability [4] 79.7% | viability [5] 76.1% | inhibition [6] 1.09% | RAM network inhibition [7] 1.21%

O=C(Nc1ccccc1)N(CCCN1CCOCC1)Cc1cccs1
inactive: growth inhibition [1] -1.32% | growth inhibition [2] 9.1% | viability increase [3] -3.05% | viability [4] 96.3% | viability [5] 93.9% | inhibition [6] 2.5% | RAM network inhibition [7] 0.88%

CC1=C(C(=O)OC(C)C)C(c2c(O)ccc3ccccc23)NC(=O)N1 (configuration not stated)
inactive: growth inhibition [1] 2.06% | growth inhibition [2] -6.33% | viability increase [3] -3.16% | viability [4] 93.9% | viability [5] 90.7% | inhibition [6] 1.88% | RAM network inhibition [7] 2.42%

CCOC(=O)Cc1csc(NC(=O)CN2C(=O)c3ccccc3S2(=O)=O)n1
inactive: growth inhibition [1] -8.36% | growth inhibition [2] -15% | viability increase [3] -2.2% | viability [4] 96.9% | viability [5] 101% | inhibition [6] 3.63% | RAM network inhibition [7] 5.65%

C=C(C)CSC1=C(C#N)C(c2ccccc2)CC(=O)N1 (configuration not stated)
inactive: growth inhibition [1] -13.1% | growth inhibition [2] -8.52% | viability increase [3] -2.09% | viability [4] 86.6% | viability [5] 84.1% | inhibition [6] 0.55% | RAM network inhibition [7] 4.86%

Cc1c(C(=O)NCc2cccnc2)sc2nc(-c3ccc(F)cc3)cn12
inactive: growth inhibition [1] -6.33% | growth inhibition [2] 22.2% | viability increase [3] 0.45% | viability [4] 77.3% | viability [5] 78% | inhibition [6] 1.01% | RAM network inhibition [7] 2.56%

C=C(C)CSc1nc2c(c(=O)[nH]c(=O)n2C)n1CCC(C)C
inactive: growth inhibition [1] -17.9% | growth inhibition [2] -22.9% | viability increase [3] -2.5% | viability [4] 80.8% | viability [5] 80.9% | inhibition [6] 1.38% | RAM network inhibition [7] 1.85%

O=C1CCC(=O)N1c1ccc(CSc2nc3ccccc3[nH]2)cc1
inactive: growth inhibition [1] -4.96% | growth inhibition [2] -2.19% | viability increase [3] 0.79% | viability [4] 104% | viability [5] 92.9% | inhibition [6] 1.06% | RAM network inhibition [7] 2.24%

CCC(C(=O)OC)n1cnc2c(nnn2-c2cccc(Cl)c2)c1=O (configuration not stated)
inactive: growth inhibition [1] -3.35% | growth inhibition [2] -0.405% | viability increase [3] 1.21% | viability [4] 100% | viability [5] 92.1% | inhibition [6] 0.145% | RAM network inhibition [7] 4.91%

Cc1cc(NC(=O)CSc2ccc3nnc(-c4ccccn4)n3n2)no1
inactive: growth inhibition [1] -3.09% | growth inhibition [2] 10.1% | viability increase [3] -1.04% | viability [4] 102% | viability [5] 90.4% | inhibition [6] 0.535% | RAM network inhibition [7] 1.71%

O=C(c1ccc(CN2CCOCC2)cc1)N1CCN(Cc2ccccc2)CC1
inactive: growth inhibition [1] -15% | growth inhibition [2] -5.85% | viability increase [3] 0.28% | viability [4] 97.5% | viability [5] 97.9% | inhibition [6] 0.83% | RAM network inhibition [7] 12.1%

Cn1c(C(=O)N2CCN(C(=O)c3ccco3)CC2)cc2c(=O)n(C)c3ccccc3c21
inactive: growth inhibition [1] -3.88% | growth inhibition [2] 5.88% | viability increase [3] -4.21% | viability [4] 92.9% | viability [5] 87% | inhibition [6] 0.83% | RAM network inhibition [7] 2.87%

N#C/C(=C(/O)CN1C(=O)c2ccccc2C1=O)c1nc2ccccc2[nH]1
inactive: growth inhibition [1] -9.93% | growth inhibition [2] -4.08% | viability increase [3] 0.55% | viability [4] 100% | viability [5] 94.4% | inhibition [6] 4.51% | RAM network inhibition [7] 4.04%

COCCCNC(=O)CS(=O)Cc1nc(-c2ccccc2C)oc1C (configuration not stated)
inactive: growth inhibition [1] -4.76% | growth inhibition [2] 18% | viability increase [3] -1.44% | viability [4] 97.9% | viability [5] 102% | inhibition [6] 0.445% | RAM network inhibition [7] 6.27%

Cc1ccc2oc3c(c(=O)c2c1)C(c1cccs1)N(CCCN(C)C)C3=O (configuration not stated)
inactive: growth inhibition [1] 2.01% | growth inhibition [2] 4.98% | viability increase [3] -2.74% | viability [4] 97.2% | viability [5] 97.8% | inhibition [6] 1.28% | RAM network inhibition [7] -1.13%

CCCCC(CC)CNC(=O)CCS(=O)(=O)c1cccc2nonc12 (configuration not stated)
inactive: growth inhibition [1] 1.79% | growth inhibition [2] -0.105% | viability increase [3] -0.88% | viability [4] 92.2% | viability [5] 91.4% | inhibition [6] 2.17% | RAM network inhibition [7] 3.63%

Cn1c(NC(=O)c2ccc(Cl)cc2Cl)cc(=O)n(C)c1=O
inactive: growth inhibition [1] -4.17% | growth inhibition [2] 0.265% | viability increase [3] -2.37% | viability [4] 98.7% | viability [5] 90.8% | inhibition [6] 0.95% | RAM network inhibition [7] -0.2%
